Assay results from ChEMBL document CHEMBL4118021, “Studies of TAK1-centered polypharmacology with novel covalent TAK1 inhibitors” (Bioorg Med Chem, 2017).
Calls of active or inactive are those of the source. The rule behind the calls is not given here.

Experiments:
[1] = molecular target: Serine/threonine-protein kinase Sgk3 (Homo sapiens) (UniProt Q96BR1); assay: Inhibition of SGK3 in human SKCO1 cells at 1 uM after 4 hrs using biotin labeled FYAVKVLQK probe by mass-spectrometric analysis relative to control; format: cell-based
[2] = Antiproliferative activity against human SW156 cells harboring wild type KRAS after 72 hrs by CellTiter-Glo assay; format: functional, cell-based
[3] = system: BaF3; assay: Antiproliferative activity against mouse BA/F3 cells harboring KRAS G12D mutant after 72 hrs in presence of IL-3 by CellTiter-Glo assay; format: functional, cell-based; conditions: BaF3, 72 h
[4] = molecular target: T1, Mitogen-activated protein kinase kinase kinase 7 (Homo sapiens) (UniProt O43318); conditions: 0.6 uM
T1 sequence (whole entry): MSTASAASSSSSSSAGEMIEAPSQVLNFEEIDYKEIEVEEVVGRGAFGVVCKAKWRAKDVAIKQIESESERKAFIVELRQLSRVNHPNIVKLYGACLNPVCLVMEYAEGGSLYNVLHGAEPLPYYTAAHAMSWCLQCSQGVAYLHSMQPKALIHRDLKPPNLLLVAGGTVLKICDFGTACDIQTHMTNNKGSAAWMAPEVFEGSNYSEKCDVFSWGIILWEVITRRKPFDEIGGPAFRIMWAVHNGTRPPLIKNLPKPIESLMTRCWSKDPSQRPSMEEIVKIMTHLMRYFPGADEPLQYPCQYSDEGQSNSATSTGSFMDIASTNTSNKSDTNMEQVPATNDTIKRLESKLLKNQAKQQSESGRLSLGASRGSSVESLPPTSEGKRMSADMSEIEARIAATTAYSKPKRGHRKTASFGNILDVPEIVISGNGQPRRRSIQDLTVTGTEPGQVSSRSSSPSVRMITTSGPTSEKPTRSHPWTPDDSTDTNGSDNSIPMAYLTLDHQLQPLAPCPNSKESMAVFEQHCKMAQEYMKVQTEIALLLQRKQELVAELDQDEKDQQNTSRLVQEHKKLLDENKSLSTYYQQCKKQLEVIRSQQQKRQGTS

[5] = system: ASPC1; assay: Antiproliferative activity against human AsPC1 cells harboring KRAS G12D mutant after 72 hrs by CellTiter-Glo assay; format: functional, cell-based; conditions: ASPC1, 72 h
[6] = molecular target: T1, Mitogen-activated protein kinase kinase kinase 7 (Homo sapiens); conditions: 0.6 uM; remark: listed apart in the source
[7] = molecular target: Cyclin-dependent kinase 6 (Homo sapiens) (UniProt Q00534); assay: Inhibition of CDK6 in human SKCO1 cells at 1 uM after 4 hrs using biotin labeled DLKPQNILVTSSGQIK probe by mass-spectrometric analysis relative to control; format: cell-based
[8] = molecular target: T2, Dual specificity mitogen-activated protein kinase kinase 3 (Homo sapiens) (UniProt P46734); assay: Inhibition of MAP2K3 in human SKCO1 cells at 1 uM after 4 hrs using biotin labeled DVKPSNVLINK probe by mass-spectrometric analysis relative to control; format: cell-based
T2 sequence (whole entry): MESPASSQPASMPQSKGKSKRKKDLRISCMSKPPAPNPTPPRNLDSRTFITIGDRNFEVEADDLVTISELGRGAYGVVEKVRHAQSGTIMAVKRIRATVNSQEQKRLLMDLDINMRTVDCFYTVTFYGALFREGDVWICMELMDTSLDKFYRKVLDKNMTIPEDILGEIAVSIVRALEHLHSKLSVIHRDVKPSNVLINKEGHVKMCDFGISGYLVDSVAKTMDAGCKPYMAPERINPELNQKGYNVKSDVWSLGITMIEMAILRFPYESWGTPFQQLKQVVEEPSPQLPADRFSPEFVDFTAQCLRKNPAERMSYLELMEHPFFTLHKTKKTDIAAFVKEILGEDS

[9] = molecular target: Eukaryotic elongation factor 2 kinase (Homo sapiens) (UniProt O00418); assay: Inhibition of eEF2K in human SKCO1 cells at 1 uM after 4 hrs using biotin labeled YIKYNSNSGFVR probe by mass-spectrometric analysis relative to control; format: cell-based
[10] = molecular target: Cyclin-dependent kinase 5 (Homo sapiens) (UniProt Q00535); assay: Inhibition of CDK5 in human SKCO1 cells at 1 uM after 4 hrs using biotin labeled DLKPQNLLINR probe by mass-spectrometric analysis relative to control; format: cell-based
[11] = molecular target: Ribosomal protein S6 kinase alpha-1 (Homo sapiens) (UniProt Q15418); assay: Inhibition of RSK1 domain2 in human SKCO1 cells at 1 uM after 4 hrs using biotin labeled DLKPSNILYVDESGNPECLR probe by mass-spectrometric analysis relative to control; format: cell-based
[12] = molecular target: Ephrin type-B receptor 2 (Homo sapiens) (UniProt P29323); assay: Inhibition of EphB2 in human SKCO1 cells at 1 uM after 4 hrs using biotin labeled FLEDDTSDPTYTSALGGKIPIR probe by mass-spectrometric analysis relative to control; format: cell-based
[13] = molecular target: Receptor tyrosine-protein kinase erbB-2 (Homo sapiens) (UniProt P04626); assay: Inhibition of HER2/ErbB2 in human SKCO1 cells at 1 uM after 4 hrs using biotin labeled GIWIPDGENVKIPVAIKVLR probe by mass-spectrometric analysis relative to control; format: cell-based
[14] = molecular target: Serine/threonine-protein kinase A-Raf (Homo sapiens) (UniProt P10398); assay: Inhibition of ARAF in human SKCO1 cells at 1 uM after 4 hrs using biotin labeled DLKSNNIFLHEGLTVK probe by mass-spectrometric analysis relative to control; format: cell-based
[15] = molecular target: Serine/threonine-protein kinase Nek6 (Homo sapiens) (UniProt Q9HC98); assay: Inhibition of NEK6 in human SKCO1 cells at 1 uM after 4 hrs using biotin labeled DIKPANVFITATGVVK probe by mass-spectrometric analysis relative to control; format: cell-based
[16] = molecular target: T1, Mitogen-activated protein kinase kinase kinase 7 (Homo sapiens); conditions: 0.6 uM; remark: listed apart in the source
[17] = molecular target: Mitogen-activated protein kinase kinase kinase 5 (Homo sapiens) (UniProt Q99683); assay: Inhibition of MAP3K5 in human SKCO1 cells at 1 uM after 4 hrs using biotin labeled DIKGDNVLINTYSGVLK probe by mass-spectrometric analysis relative to control; format: cell-based
[18] = molecular target: Tyrosine-protein kinase SYK (Homo sapiens) (UniProt P43405); assay: Inhibition of SYK in human SKCO1 cells at 1 uM after 4 hrs using biotin labeled ISDFGLSKALR probe by mass-spectrometric analysis relative to control; format: cell-based
Outline: (§1)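 Live SK-CO-1 cells exposed to compound at 1 μM or DMSO for 4 h (KiNativ). Lysates then labeled with lysine-reactive ATP/ADP-biotin probe, and probe-labeled kinase peptides quantified by mass spectrometry. Percent inhibition of probe-dependent recovery calculated relative to DMSO-treated cells.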

[19] = system: MOLM-14; assay: Antiproliferative activity against human MOLM14 cells harboring FLT3-ITD mutant at […] to […] nM after 72 hrs by CellTiter-Glo assay; format: functional, cell-based
[20] = system: U-937; assay: Antiproliferative activity against human U937 cells at […] to […] nM after 72 hrs by CellTiter-Glo assay; format: functional, cell-based
[21] = molecular target: Cyclin-dependent kinase 16 (Homo sapiens) (UniProt Q00536); assay: Inhibition of PCTAIRE1 in human SKCO1 cells at 1 uM after 4 hrs using biotin labeled SKLTDNLVALKEIR probe by mass-spectrometric analysis relative to control; format: cell-based; outline: as §1
Sequence of Cyclin-dependent kinase 16 (Homo sapiens) (Q00536 whole entry): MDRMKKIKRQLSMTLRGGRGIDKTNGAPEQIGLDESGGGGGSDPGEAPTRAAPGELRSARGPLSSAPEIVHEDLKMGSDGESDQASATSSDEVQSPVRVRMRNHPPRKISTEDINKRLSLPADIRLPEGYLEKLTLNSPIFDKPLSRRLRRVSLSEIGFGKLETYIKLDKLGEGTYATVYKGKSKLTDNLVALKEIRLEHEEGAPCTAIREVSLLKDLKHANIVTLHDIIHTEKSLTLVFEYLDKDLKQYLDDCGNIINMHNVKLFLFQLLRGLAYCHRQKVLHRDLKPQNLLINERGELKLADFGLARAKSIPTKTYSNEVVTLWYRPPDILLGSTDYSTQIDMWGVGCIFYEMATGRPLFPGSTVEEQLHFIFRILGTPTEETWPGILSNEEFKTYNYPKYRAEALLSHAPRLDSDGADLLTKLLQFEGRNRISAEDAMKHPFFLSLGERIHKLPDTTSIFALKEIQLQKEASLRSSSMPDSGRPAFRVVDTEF

Sequence of Serine/threonine-protein kinase Nek6 (Homo sapiens) (Q9HC98 whole entry): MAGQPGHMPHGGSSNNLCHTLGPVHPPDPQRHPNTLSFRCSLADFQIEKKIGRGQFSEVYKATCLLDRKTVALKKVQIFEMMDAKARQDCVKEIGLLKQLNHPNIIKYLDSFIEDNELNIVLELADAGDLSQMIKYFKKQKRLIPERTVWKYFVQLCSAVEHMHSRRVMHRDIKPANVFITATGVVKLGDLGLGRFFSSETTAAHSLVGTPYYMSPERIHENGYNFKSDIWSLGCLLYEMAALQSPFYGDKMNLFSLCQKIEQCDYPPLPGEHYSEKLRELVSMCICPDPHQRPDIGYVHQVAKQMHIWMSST
Sequence of Ephrin type-B receptor 2 (Homo sapiens) (P29323 whole entry): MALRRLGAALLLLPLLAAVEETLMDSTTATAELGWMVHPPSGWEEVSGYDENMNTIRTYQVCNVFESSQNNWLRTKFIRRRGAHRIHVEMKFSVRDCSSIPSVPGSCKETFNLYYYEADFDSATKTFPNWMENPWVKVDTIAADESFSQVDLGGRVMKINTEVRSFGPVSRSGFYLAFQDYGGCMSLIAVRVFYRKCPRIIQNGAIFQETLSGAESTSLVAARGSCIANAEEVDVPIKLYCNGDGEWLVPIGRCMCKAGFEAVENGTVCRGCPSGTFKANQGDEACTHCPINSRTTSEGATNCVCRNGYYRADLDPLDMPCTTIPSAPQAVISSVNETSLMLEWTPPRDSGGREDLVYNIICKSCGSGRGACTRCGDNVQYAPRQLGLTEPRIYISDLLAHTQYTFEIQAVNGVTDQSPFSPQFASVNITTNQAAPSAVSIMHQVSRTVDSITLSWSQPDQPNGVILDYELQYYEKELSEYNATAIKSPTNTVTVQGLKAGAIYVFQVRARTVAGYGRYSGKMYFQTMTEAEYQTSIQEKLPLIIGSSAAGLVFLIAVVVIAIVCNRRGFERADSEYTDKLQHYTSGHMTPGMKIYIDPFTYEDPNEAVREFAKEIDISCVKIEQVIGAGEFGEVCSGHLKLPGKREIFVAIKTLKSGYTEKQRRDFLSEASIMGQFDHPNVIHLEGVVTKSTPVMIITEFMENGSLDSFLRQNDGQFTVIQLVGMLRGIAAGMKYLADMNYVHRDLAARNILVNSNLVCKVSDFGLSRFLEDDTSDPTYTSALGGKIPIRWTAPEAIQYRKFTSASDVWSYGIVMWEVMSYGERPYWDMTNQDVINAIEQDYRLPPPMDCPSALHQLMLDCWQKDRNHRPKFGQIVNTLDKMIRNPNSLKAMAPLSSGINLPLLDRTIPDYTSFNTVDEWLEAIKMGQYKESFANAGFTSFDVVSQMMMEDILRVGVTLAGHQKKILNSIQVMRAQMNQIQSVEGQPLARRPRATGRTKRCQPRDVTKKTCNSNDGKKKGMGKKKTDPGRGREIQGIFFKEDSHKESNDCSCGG
Sequence of Receptor tyrosine-protein kinase erbB-2 (Homo sapiens) (P04626 whole entry): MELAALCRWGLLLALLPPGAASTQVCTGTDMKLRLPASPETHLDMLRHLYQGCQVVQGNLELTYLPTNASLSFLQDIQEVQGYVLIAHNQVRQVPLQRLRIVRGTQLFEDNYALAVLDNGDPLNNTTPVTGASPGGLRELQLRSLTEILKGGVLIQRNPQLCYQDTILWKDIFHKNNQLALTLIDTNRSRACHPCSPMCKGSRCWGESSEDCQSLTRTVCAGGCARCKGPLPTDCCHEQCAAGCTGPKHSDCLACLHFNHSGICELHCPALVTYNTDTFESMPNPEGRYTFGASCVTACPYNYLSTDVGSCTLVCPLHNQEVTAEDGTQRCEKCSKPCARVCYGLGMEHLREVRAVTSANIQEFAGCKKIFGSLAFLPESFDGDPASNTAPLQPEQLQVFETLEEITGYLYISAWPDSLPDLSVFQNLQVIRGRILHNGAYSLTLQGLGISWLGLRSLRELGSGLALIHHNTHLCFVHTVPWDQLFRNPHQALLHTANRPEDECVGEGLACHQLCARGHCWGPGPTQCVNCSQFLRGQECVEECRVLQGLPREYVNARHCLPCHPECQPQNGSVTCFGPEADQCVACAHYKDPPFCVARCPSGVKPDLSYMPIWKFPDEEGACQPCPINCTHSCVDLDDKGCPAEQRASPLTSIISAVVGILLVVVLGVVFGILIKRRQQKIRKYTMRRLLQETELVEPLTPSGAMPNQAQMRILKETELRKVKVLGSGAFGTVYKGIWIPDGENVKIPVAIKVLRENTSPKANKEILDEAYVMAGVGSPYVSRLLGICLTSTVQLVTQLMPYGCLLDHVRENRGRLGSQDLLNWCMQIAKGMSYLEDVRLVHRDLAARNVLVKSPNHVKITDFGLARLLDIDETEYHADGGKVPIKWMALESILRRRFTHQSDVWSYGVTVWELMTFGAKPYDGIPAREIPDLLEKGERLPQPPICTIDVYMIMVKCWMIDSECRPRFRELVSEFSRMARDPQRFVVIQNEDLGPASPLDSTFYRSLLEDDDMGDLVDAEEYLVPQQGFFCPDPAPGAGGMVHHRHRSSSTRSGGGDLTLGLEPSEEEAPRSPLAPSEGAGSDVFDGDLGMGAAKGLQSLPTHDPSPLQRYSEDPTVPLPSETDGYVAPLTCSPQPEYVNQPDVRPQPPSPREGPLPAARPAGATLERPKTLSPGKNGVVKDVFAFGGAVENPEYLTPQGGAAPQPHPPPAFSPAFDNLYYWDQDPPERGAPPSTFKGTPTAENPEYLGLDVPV
Sequence of Serine/threonine-protein kinase Sgk3 (Homo sapiens) (Q96BR1 whole entry): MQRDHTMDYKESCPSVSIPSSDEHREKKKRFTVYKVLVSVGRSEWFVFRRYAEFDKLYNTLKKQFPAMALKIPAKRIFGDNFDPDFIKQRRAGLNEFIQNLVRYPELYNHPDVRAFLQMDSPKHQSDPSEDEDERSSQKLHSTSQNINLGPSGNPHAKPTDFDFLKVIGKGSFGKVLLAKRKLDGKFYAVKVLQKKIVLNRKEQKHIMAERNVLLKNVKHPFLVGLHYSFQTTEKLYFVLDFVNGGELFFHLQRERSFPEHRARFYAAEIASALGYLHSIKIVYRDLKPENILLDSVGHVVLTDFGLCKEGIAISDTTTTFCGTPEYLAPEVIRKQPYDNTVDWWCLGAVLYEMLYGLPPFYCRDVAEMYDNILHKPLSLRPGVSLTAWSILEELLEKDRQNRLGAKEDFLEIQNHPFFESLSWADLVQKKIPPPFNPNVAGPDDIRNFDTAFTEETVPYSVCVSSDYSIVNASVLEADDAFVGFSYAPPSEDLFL
Sequence of Cyclin-dependent kinase 5 (Homo sapiens) (Q00535 whole entry, looked up, the tested form may be a part): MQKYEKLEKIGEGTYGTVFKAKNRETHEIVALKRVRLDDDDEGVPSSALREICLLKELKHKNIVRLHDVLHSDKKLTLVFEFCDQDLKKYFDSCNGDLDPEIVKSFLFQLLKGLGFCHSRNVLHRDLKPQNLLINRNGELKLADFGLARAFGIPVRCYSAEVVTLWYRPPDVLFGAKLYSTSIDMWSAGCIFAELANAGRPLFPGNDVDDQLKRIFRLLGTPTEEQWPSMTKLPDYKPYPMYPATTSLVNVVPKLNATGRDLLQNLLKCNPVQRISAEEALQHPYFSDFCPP
Sequence of Cyclin-dependent kinase 6 (Homo sapiens) (Q00534 whole entry): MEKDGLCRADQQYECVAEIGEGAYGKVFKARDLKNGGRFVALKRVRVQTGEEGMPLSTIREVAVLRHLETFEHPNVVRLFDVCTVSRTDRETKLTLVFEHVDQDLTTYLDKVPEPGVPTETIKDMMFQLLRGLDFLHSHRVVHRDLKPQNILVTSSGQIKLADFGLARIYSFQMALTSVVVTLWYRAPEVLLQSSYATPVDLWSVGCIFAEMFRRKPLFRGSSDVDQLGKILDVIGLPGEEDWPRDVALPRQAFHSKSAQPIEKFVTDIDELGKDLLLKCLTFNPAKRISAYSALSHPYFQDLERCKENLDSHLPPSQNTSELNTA
Sequence of Eukaryotic elongation factor 2 kinase (Homo sapiens) (O00418 whole entry): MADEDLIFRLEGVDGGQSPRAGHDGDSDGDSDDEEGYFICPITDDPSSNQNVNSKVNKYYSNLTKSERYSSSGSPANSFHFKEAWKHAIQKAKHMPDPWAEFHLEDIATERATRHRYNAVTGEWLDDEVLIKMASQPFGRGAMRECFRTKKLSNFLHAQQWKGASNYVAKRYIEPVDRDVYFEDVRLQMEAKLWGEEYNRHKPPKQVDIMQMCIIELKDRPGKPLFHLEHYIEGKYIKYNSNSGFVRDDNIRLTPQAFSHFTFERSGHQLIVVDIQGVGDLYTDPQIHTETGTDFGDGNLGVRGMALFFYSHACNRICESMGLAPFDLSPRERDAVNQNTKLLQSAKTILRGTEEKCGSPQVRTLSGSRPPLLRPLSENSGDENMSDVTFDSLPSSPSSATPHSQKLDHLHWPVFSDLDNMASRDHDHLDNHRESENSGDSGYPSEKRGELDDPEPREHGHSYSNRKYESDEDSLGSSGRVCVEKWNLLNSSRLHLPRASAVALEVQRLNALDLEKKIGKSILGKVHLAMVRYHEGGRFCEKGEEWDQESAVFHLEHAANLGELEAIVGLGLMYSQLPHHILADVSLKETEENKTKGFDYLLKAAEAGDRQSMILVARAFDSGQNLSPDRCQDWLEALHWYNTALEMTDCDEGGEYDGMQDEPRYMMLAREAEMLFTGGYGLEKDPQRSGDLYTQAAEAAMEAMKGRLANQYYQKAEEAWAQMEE

`COc1cc(O)c2c(c1)/C=C/C[C@H](O)[C@H](O)C(=O)/C=C\C[C@H](C)OC2=O` showed an inhibition [1] of -1.4%, an IC50 [2] of 2020 nM and an IC50 [3] of 12 nM. For the same compound, the inhibition [4] was “Active”, the IC50 [5] was 6020 nM and the inhibition [6] was “Active”. The inhibition [7] was 68.8%, the inhibition [8] was 33.5% and the inhibition [9] was -7.7%. The inhibition [10] was 2.1%, the inhibition [11] was 6.4% and the inhibition [12] was 24.2%. For the same compound, the inhibition [13] was 14.5%, the inhibition [14] was 85.5% and the inhibition [15] was 4.9%. The inhibition [16] was “Active”.
With `C=CC(=O)Nc1ccccc1Nc1nc(Nc2ccc(N3CCN(C)CC3)cc2)ncc1Cl` the inhibition [17] was 25.5%, the inhibition [18] was -1.2% and the inhibition [1] was -2.7%. For the same compound, the inhibition [4] was “Active”, the inhibition [6] was “Active” and the Activity [19] was “Active”. The Activity [20] was “Active”, the inhibition [14] was 57% and the inhibition [21] was -8%. The inhibition [16] was “Active”.
`C=CC(=O)Nc1ccccc1Oc1nc(Nc2cnn(CCOC)c2)ncc1Cl` showed an inhibition [17] of 10%, an inhibition [18] of -0.4% and an IC50 [2] of 3020 nM. The IC50 [3] was 302 nM, the IC50 [5] was 1340 nM and the Activity [19] was “Active”. It also gave an inhibition [7] of 54.5%, an inhibition [8] of 10.9% and an inhibition [9] of 6.7%. For the same compound, the inhibition [10] was 4.2%, the inhibition [11] was 12.8% and the inhibition [12] was 13.7%. The inhibition [13] was -2.2%, the Activity [20] was “Active” and the inhibition [21] was -5.2%. It also gave an inhibition [15] of -0.4%.
